Test results as given in ChEMBL document CHEMBL1122058, “Agents for the treatment of brain injury. 1. (Aryloxy)alkanoic acids” (J Med Chem, 1982).
Active and inactive are the calls of the source. No cut-off for these calls is given here.

Tests used:
[1] = Distribution coefficient (D %) between octanol and buffer of pH 7.4; type: physicochemical; conditions: octanol/water
[2] = Dissociation constant (pKa) (determined in 30% EtOH); type: physicochemical
Felis catus [3] = organism: Felis catus; experiment: In vitro inhibition of HCO3- stimulated swelling in cat cerebrocortical tissue slice; type: functional; conditions: read-out: I 50
Method in brief: (§1)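 Cat cerebral cortex slices (~150 mg, 0.5 mm) incubated aerobically 60 min at 37 °C in K+-rich (27 mM) Hepes-buffered saline-glucose with test compound as Na salt. HCO3- (NaHCO3 or TEAB) added from sidearm at 20 min to 10 mM final; HCO3- flasks gassed with 2.5% CO2/97.5% O2. Swelling by reweighing; Na+/K+ by flame photometry, Cl- by amperometric titration. Units: per g initial fresh weight; means ± SE, Student's t test.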

Canis familiaris [4] = organism: Canis familiaris; experiment: Relative salidiuretic efficacy was scored in dog; Marginal; type: functional, organism-based; conditions: Canis lupus familiaris; Urine
Pan troglodytes [5] = organism: Pan troglodytes; experiment: Relative salidiuretic efficacy was scored in chipanze; weak; type: functional, organism-based; conditions: Urine
Rattus norvegicus [6] = organism: Rattus norvegicus; experiment: Relative salidiuretic efficacy was scored in Rat; weak; type: functional, organism-based; conditions: Urine
Felis catus [7] = organism: Felis catus; experiment: Evaluated for chloride ion content of Cerebrocortical slices in cat with addition of Sodium Bicarbonate (NaHCO3).; type: functional; method in brief: as §1
Felis catus [8] = organism: Felis catus; experiment: Evaluated for Sodium ion content of Cerebrocortical slices in cat with addition of Sodium Bicarbonate (NaHCO3).; type: functional; method in brief: as §1
Felis catus [9] = experiment: Mortality of animals recorded as the number of animals dead out of the total animals (42) taken for the study at dose 1 mg/kg; type: functional
Method in brief: (§2)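 Adult conditioned cats (2.5–4 kg) under iv methohexital (13.25 mg/kg, plus 2.75 mg/kg if needed) received machine-induced acceleration/deceleration head injury. Forty min later they were paralysed with gallamine and ventilated with 6% O2/94% N2 for 60 min (arterial pO2 23 ± 1 torr). Drug was given iv 20 min post-injury, before hypoxemia. Mortality was scored as dead/total, chi-square tested.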

Felis catus [10] = organism: Felis catus; experiment: (§3) Evaluated for chloride ion content of Cerebrocortical slices in cat with out additions; type: functional; method in brief: as §1
[11] = Compound was tested for bicarbonate stimulated swelling of Cerebrocortical slices from cat with addition of Sodium Bicarbonate (NaHCO3) (in vitro); method in brief: as §1
Felis catus [12] = organism: Felis catus; experiment: Evaluated for Potassium ion content of Cerebrocortical slices in cat with addition of Sodium Bicarbonate (NaHCO3).; type: functional; method in brief: as §1
[13] = Compound was tested for bicarbonate stimulated swelling of Cerebrocortical slices from cat with addition of Triethylammonium Bicarbonate (TEAB) (in vitro); type: functional; method in brief: as §1
Felis catus [14] = organism: Felis catus; experiment: (§4) Evaluated for Potassium ion content of Cerebrocortical slices in cat with out additions; type: functional; method in brief: as §1
Felis catus [15] = organism: Felis catus; experiment: as §3; type: functional; method in brief: as §1; remark: listed apart in the source
Felis catus [16] = organism: Felis catus; experiment: In vitro inhibition of tissue swelling of Cerebrocortical slices from cat with addition of Sodium Bicarbonate (NaHCO3).; type: functional; method in brief: as §1
Felis catus [17] = organism: Felis catus; experiment: In vitro inhibition of tissue swelling of Cerebrocortical slices from cat with out additions
Homo sapiens [18] = organism: Homo sapiens; experiment: Relative salidiuretic efficacy was scored in human; moderate; type: functional, organism-based; conditions: Urine
Felis catus [19] = organism: Felis catus; experiment: In vitro inhibition of tissue swelling of Cerebrocortical slices from cat with out additions; type: functional; method in brief: as §1
Rattus norvegicus [20] = organism: Rattus norvegicus; experiment: Relative salidiuretic efficacy was scored in Rat; moderate; type: functional, organism-based; conditions: Urine
Felis catus [21] = organism: Felis catus; experiment: Evaluated for Sodium ion content of Cerebrocortical slices in cat with out additions
Canis familiaris [22] = organism: Canis familiaris; experiment: Relative salidiuretic efficacy was scored in dog; moderate; type: functional, organism-based; conditions: Canis lupus familiaris; Urine
Felis catus [23] = organism: Felis catus; experiment: Evaluated for Sodium ion content of Cerebrocortical slices in cat with out additions; type: functional; method in brief: as §1
Felis catus [24] = organism: Felis catus; experiment: Evaluated for chloride ion content of Cerebrocortical slices in cat with addition of Triethylammonium Bicarbonate (TEAB).; type: functional; method in brief: as §1
Pan troglodytes [25] = organism: Pan troglodytes; experiment: Relative salidiuretic efficacy was scored in chimpanzee; moderate; type: functional, organism-based; conditions: Urine
Felis catus [26] = organism: Felis catus; experiment: Evaluated for Sodium ion content of Cerebrocortical slices in cat with addition of Triethylammonium Bicarbonate (TEAB).; type: functional; method in brief: as §1
Felis catus [27] = organism: Felis catus; experiment: In vitro inhibition of tissue swelling of Cerebrocortical slices from cat with addition of Triethylammonium Bicarbonate (TEAB).; type: functional; method in brief: as §1
Felis catus [28] = organism: Felis catus; experiment: Evaluated for Potassium ion content of Cerebrocortical slices in cat with addition of Triethylammonium Bicarbonate (TEAB).; type: functional; method in brief: as §1
Felis catus [29] = organism: Felis catus; experiment: as §4; type: functional; method in brief: as §1; remark: listed apart in the source
Felis catus [30] = experiment: Mortality of animals recorded as the number of animals dead out of the total animals (16) taken for the study at dose 5 mg/kg; type: functional; method in brief: as §2
Rattus norvegicus [31] = organism: Rattus norvegicus; experiment: Relative salidiuretic efficacy was scored in Rat; Marginal; type: functional, organism-based; conditions: Urine
Pan troglodytes [32] = organism: Pan troglodytes; experiment: Relative salidiuretic efficacy was scored in chimpanzee; Marginal; type: functional, organism-based; conditions: Urine
Rattus norvegicus [33] = organism: Rattus norvegicus; experiment: Relative salidiuretic efficacy was scored in Rat; very marked; type: functional, organism-based; conditions: Urine
Canis familiaris [34] = organism: Canis familiaris; experiment: Relative salidiuretic efficacy was scored in dog; marked; type: functional, organism-based; conditions: Canis lupus familiaris; Urine
Felis catus [35] = experiment: Mortality of animals recorded as the number of animals dead out of the total animals (22) taken for the study at dose 1 mg/kg; type: functional; method in brief: as §2
Pan troglodytes [36] = organism: Pan troglodytes; experiment: Relative salidiuretic efficacy was scored in chimpanzee; very marked; type: functional, organism-based; conditions: Urine
Homo sapiens [37] = organism: Homo sapiens; experiment: Relative salidiuretic efficacy was scored in human; very marked; type: functional, organism-based; conditions: Urine
Felis catus [38] = experiment: Mortality of animals recorded as the number of animals dead out of the total animals (16) taken for the study at dose 1 mg/kg given q.i.d.; type: functional
Canis familiaris [39] = organism: Canis familiaris; experiment: Relative salidiuretic efficacy was scored in dog; very marked; type: functional, organism-based; conditions: Canis lupus familiaris; Urine
Felis catus [40] = experiment: Mortality of animals recorded as the number of animals dead out of the total animals (39) taken for the study at dose 1 mg/kg; type: functional; method in brief: as §2

## O=C(O)COc1cc2c(c(Cl)c1Cl)C(=O)C(CC1CCCC1)C2 (racemic)
[1]
  Distribution: 97%
[2]
  pKa: 3.8
Felis catus [3]
  IC50: 0.01 µM
Canis familiaris [4]
  Relative salidiuretic activity: Marginal
Pan troglodytes [5]
  Relative salidiuretic activity: Marginal
Rattus norvegicus [6]
  Relative salidiuretic activity: Marginal

## CC1(C2CCCC2)Cc2cc(OCC(=O)O)c(Cl)c(Cl)c2C1=O (racemic)
Felis catus [7]
  Activity: 98.2 µM/g
Felis catus [8]
  Activity: 116.3 µM/g
Felis catus [9]
  Mortality: 11
Felis catus [10]
  Activity: 90.2 µM/g
[11]
  Activity: 100
Felis catus [12]
  Activity: 97.1 µM/g
[1]
  Distribution: 90%
[13]
  Activity: 100
Felis catus [14]
  Activity: 93.5 µM/g
Felis catus [15]
  Activity: 89.9 µM/g
Felis catus [16]
  Tissue swelling: 268 µL/g
Felis catus [17]
  Tissue swelling: 170 µL/g
Homo sapiens [18]
  Relative salidiuretic activity: marked
[2]
  pKa: 3.9
Felis catus [19]
  Tissue swelling: 179 µL/g
Felis catus [3]
  IC50: 0.2 µM
Rattus norvegicus [20]
  Relative salidiuretic activity: marked
Felis catus [21]
  Activity: 100.4 µM/g
Canis familiaris [22]
  Relative salidiuretic activity: marked
Felis catus [23]
  Activity: 101.6 µM/g
Felis catus [24]
  Activity: 104.8 µM/g
Pan troglodytes [25]
  Relative salidiuretic activity: marked
Felis catus [26]
  Activity: 118.8 µM/g
Felis catus [27]
  Tissue swelling: 293 µL/g
Felis catus [28]
  Activity: 91.4 µM/g
Felis catus [29]
  Activity: 94.4 µM/g

## CC1(C2CCCC2)Cc2cc(OCCCC(=O)O)c(Cl)c(Cl)c2C1=O (racemic)
Felis catus [30]
  Mortality: 4
[1]
  Distribution: 99%
Rattus norvegicus [31]
  Relative salidiuretic activity: inactive
[2]
  pKa: 5.7
Felis catus [3]
  IC50: 0.02 µM
Canis familiaris [4]
  Relative salidiuretic activity: inactive
Pan troglodytes [32]
  Relative salidiuretic activity: inactive

## CC1(c2ccccc2)Cc2cc(OCC(=O)O)c(Cl)c(Cl)c2C1=O (racemic) [INDACRINONE]
Rattus norvegicus [33]
  Relative salidiuretic activity: marked
Canis familiaris [34]
  Relative salidiuretic activity: marked
[1]
  Distribution: 84%
[2]
  pKa: 3.7
Felis catus [3]
  IC50: 1 µM
Felis catus [35]
  Mortality: 8
Pan troglodytes [36]
  Relative salidiuretic activity: marked
Homo sapiens [37]
  Relative salidiuretic activity: marked

## CC(=O)Nc1nnc(S(N)(=O)=O)s1 [ACETAZOLAMIDE]
[1]
  Distribution: 22%
Felis catus [3]
  IC50: 2000 µM
Felis catus [38]
  Mortality: 8

## C=C(CC)C(=O)c1ccc(OCC(=O)O)c(Cl)c1Cl [ETHACRYNIC ACID]
[1]
  Distribution: 61%
Rattus norvegicus [31]
  Relative salidiuretic activity: Marginal
Felis catus [3]
  IC50: 1 µM
Pan troglodytes [36]
  Relative salidiuretic activity: Marginal
Canis familiaris [39]
  Relative salidiuretic activity: Marginal
Homo sapiens [37]
  Relative salidiuretic activity: Marginal
Felis catus [40]
  Mortality: 14
